Several values for one entry are separate records, joined by “and”; a condition that tells them apart may be missing. Equal entries are not always repeated. Blank lines part the entries; values can stand above or below the molecule they belong to.
What was measured:
Prothrombin [1] = molecular target: Prothrombin (Bos taurus, UniProt P00735); assay: Inhibitory activity against bovine thrombin
Rattus norvegicus [2] = assay: Percentage inhibition on the f fibrinogen accumulation in the rat model of Arterial thrombosis at 2.0 dose (mg/kg); format: functional
Summary of the method: (§1)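 Rat dorsal aorta injury model. Rats received 111In-labelled platelets 24 h and 125I-fibrinogen 10 min before injury. The aorta was clamped with modified forceps for 1 min, then blood flowed 45 min. The vessel was excised, washed in 5% citrate and gamma-counted, and counts were converted to mg blood equivalents. Dosing was iv 1 min or sc 1 h before clamping. Result is % inhibition versus placebo accumulation, mean ± SEM, n = 5.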

[3] = TThe compound was evaluated for the APTT value expressed as multiplies of control and was measured at the termination of the experiment (45 min later) in the rat model of arterial thrombosis at 1.0 dose (mg/kg); format: functional
Summary of the method: (§2)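 Rat arterial thrombosis model with sc dosing 1 h before clamping the dorsal aorta. Blood was taken via carotid cannula into one-tenth volume 3.8% trisodium citrate just before clamping and at termination, 45 min later. APTT was measured on plasma and expressed as a multiple of control, mean ± SEM, n = 5.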

Rattus norvegicus [4] = assay: Percentage inhibition on the f fibrinogen accumulation in the rat model of Arterial thrombosis at 3.0 dose (mg/kg); format: functional; summary of the method: as §1
[5] = The compound was evaluated for the APTT value expressed as multiplies of control and was measured at the termination of the experiment (45 min later) in the rat model of arterial thrombosis at 30.0 dose (mg/kg); format: functional; summary of the method: as §2
Rattus norvegicus [6] = assay: Percentage inhibition on the platelet accumulation in the rat model of Arterial thrombosis at 0.3 dose (mg/kg); format: functional; summary of the method: as §1
Rattus norvegicus [7] = assay: Percentage inhibition on venous stasis thrombosis in the rat at 0.1 dose (mg/kg); format: functional
Summary of the method: (§3)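 Rat acute venous stasis. The vessel was excised after 10 min and the thrombus weighed. Compound was dosed iv 2 min or sc 1 h before stasis. Result is % inhibition of mean control thrombus weight relative to placebo, mean ± SEM, n = 5.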

Rattus norvegicus [8] = assay: Percentage inhibition on the platelet accumulation in the rat model of Arterial thrombosis at 3.0 dose (mg/kg); format: functional; summary of the method: as §1
Plasminogen = Plasminogen (Homo sapiens, UniProt P00747); assay: The compound was evaluated for the inhibitory activity against human plasmin
Sequence of Plasminogen (P00747 97-580 limits assumed): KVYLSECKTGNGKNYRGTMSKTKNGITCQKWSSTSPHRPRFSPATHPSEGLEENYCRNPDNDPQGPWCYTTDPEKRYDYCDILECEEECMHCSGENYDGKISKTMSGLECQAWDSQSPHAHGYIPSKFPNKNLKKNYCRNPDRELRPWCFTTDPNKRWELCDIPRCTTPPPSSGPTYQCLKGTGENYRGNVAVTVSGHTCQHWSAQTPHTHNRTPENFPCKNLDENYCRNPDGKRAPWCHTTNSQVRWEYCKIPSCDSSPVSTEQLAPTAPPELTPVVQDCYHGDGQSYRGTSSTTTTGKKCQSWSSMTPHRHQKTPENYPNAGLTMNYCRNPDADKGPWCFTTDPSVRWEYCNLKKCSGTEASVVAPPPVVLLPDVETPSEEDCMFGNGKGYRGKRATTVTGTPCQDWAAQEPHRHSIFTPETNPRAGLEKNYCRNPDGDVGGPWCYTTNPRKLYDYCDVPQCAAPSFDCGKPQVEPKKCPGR
Sequence of Plasminogen (P00747 581-810 limits assumed): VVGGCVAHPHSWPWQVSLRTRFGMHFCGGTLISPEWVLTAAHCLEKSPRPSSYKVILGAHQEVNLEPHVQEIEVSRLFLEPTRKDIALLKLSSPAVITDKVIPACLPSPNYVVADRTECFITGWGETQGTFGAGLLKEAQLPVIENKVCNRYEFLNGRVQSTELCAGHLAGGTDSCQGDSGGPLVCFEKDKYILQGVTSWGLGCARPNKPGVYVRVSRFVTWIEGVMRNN
Summary of the method: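 Human plasmin, S-2251 chromogenic substrate, 0.05 M TRIS-HCl pH 8.4. Run like the thrombin assay: DMSO stock (final below 0.5%), initial rate at 405 nm over 30 s, substrate varied across a range. Ki was calculated from Lineweaver-Burk intercepts of control and inhibited curves.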

Rattus norvegicus [9] = assay: Percentage inhibition on the platelet accumulation in the rat model of Arterial thrombosis at 2.0 dose (mg/kg); format: functional; summary of the method: as §1
[10] = The compound was evaluated for the APTT value expressed as multiplies of control and was measured at the termination of the experiment (45 min later) in the rat model of arterial thrombosis at 3.0 dose (mg/kg); format: functional; summary of the method: as §2
Rattus norvegicus [11] = assay: Percentage inhibition on venous stasis thrombosis in the rat at 1.0 dose (mg/kg); format: functional; summary of the method: as §3
Rattus norvegicus [12] = assay: Percentage inhibition on the f fibrinogen accumulation in the rat model of Arterial thrombosis at 30.0 dose (mg/kg); format: functional; summary of the method: as §1
Rattus norvegicus [13] = assay: Percentage inhibition on venous stasis thrombosis in the rat at 3.0 dose (mg/kg); format: functional; summary of the method: as §3
Rattus norvegicus [14] = assay: Percentage inhibition on the f fibrinogen accumulation in the rat model of Arterial thrombosis at 1.0 dose (mg/kg); format: functional; summary of the method: as §1
Rattus norvegicus [15] = assay: Percentage inhibition on the f fibrinogen accumulation in the rat model of Arterial thrombosis at 10.0 dose (mg/kg); format: functional; summary of the method: as §1
Rattus norvegicus [16] = assay: Percentage inhibition on the platelet accumulation in the rat model of Arterial thrombosis at 30.0 dose (mg/kg); format: functional; summary of the method: as §1
[17] = The compound was evaluated for the APTT value expressed as multiplies of control and was measured at the termination of the experiment (45 min later) in the rat model of arterial thrombosis at 2.0 dose (mg/kg); format: functional; summary of the method: as §2
[18] = TThe compound was evaluated for the APTT value expressed as multiplies of control and was measured at the termination of the experiment (45 min later) in the rat model of arterial thrombosis at 10.0d ose (mg/kg); format: functional; summary of the method: as §2
Trypsin II = molecular target: T1, Trypsin II (Bos taurus, UniProt Q29463); assay: The compound was evaluated for the inhibitory activity against bovine trypsin
T1 sequence (Q29463 whole entry): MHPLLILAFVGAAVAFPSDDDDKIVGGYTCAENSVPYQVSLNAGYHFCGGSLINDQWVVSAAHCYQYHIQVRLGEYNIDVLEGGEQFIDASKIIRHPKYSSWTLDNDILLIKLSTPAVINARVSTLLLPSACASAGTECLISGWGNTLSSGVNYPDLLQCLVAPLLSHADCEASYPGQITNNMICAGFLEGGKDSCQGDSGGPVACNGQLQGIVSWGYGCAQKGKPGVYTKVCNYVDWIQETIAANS
Summary of the method: (§4)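 Chromogenic assay run as for thrombin, with S-2222 (trypsin) or S-2586 (chymotrypsin) as substrate. Enzymes were bovine. Buffer was 0.05 M TRIS-HCl, pH 8.4. Compound stocks were in DMSO (final below 0.5%). Rate was read at 405 nm over 30 s. Ki came from double-reciprocal plots across a range of substrate concentrations.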

[19] = The compound was evaluated for the dose to double the control plasma APTT value in the human plasma; format: functional
Summary of the method: (§5)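 Human blood was anticoagulated with one-tenth volume 3.8% trisodium citrate and centrifuged at 1300g for 20 min to give platelet-poor plasma. Plasma was spiked with compound at 0 to about 150 μM. It was activated 5 min at 37 °C with bovine cephalin (ellagic acid) reagent, and clotting was started with 20 mM CaCl2. Clot time was read on a coagulometer. Concentration doubling APTT was read from a concentration–APTT plot.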

Rattus norvegicus [20] = assay: Percentage inhibition on the platelet accumulation in the rat model of Arterial thrombosis at 10.0 dose (mg/kg); format: functional; summary of the method: as §1
Rattus norvegicus [21] = assay: Percentage inhibition on venous stasis thrombosis in the rat at 2.0 dose (mg/kg); format: functional; summary of the method: as §3
Rattus norvegicus [22] = assay: Percentage inhibition on venous stasis thrombosis in the rat at 6.0 dose (mg/kg); format: functional; summary of the method: as §3
Rattus norvegicus [23] = assay: Percentage inhibition on venous stasis thrombosis in the rat at 0.05 dose (mg/kg); format: functional; summary of the method: as §3
Chymotrypsinogen A = Chymotrypsinogen A (Bos taurus, UniProt P00766); assay: The compound was evaluated for the inhibitory activity against bovine Chymotrypsinogen; summary of the method: as §4
Prothrombin [24] = molecular target: T2, Prothrombin (Homo sapiens, UniProt P00734); assay: The compound was evaluated for the inhibitory activity against human thrombin.
Summary of the method: (§6)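 Human thrombin (0.0625 U/mL final) in 0.05 M TRIS-HCl pH 8.4 with S-2238, started by enzyme. Absorbance slope at 405 nm was read over 30 s. A range-finding run at about 0.01–100 μM was followed by substrate at 3.125–100 μM with at least two inhibitor levels plus vehicle. DMSO was below 0.5%. Ki = [i]/(Kp/Km − 1) from double-reciprocal plots.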

Prothrombin [25] = molecular target: T2, Prothrombin; assay: Inhibitory activity against human thrombin
Prothrombin [26] = molecular target: T2, Prothrombin; assay: The compound was evaluated for the inhibitory activity against human thrombin; summary of the method: as §6
[27] = The compound was evaluated for the dose to double the control plasma APTT value in the human plasma.; format: functional; summary of the method: as §5

Ki (Prothrombin [1]): 35200 nM
SMILES: CC1CNc2c(cccc2S(=O)(=O)NC(CCCN=C(N)N)C(=O)N2CCC(CCNC(=O)CCP(=O)(O)O)CC2)C1 (configuration not stated)

Ki (Prothrombin [1]): 490 nM
SMILES: N=C(N)NCCCC(NS(=O)(=O)c1cccc2c1NCCC2)C(=O)N1CCC(CCO)CC1 (configuration not stated)

Ki (Plasminogen): 210000 nM
Ki (Trypsin II): 7100 nM
Ki (Chymotrypsinogen A): > 83000 nM
SMILES: CC1(C)CNc2c(cccc2S(=O)(=O)NC(CCCN=C(N)N)C(=O)N2CCC(CCO)CC2)C1 (configuration not stated)
Inhibition (Rattus norvegicus [2]): 3.5%
APTT [3]: 1
Inhibition (Rattus norvegicus [4]): 28.8%
APTT [5]: 2.5
Inhibition (Rattus norvegicus [6]): 58% and 36.4%
Inhibition (Rattus norvegicus [7]): 45.1%
Inhibition (Rattus norvegicus [8]): 94.4% and 82% and 61.2%
Inhibition (Rattus norvegicus [9]): 38.5%
APTT [10]: 1.5 and 1.3
Inhibition (Rattus norvegicus [11]): 100% and 50%
Inhibition (Rattus norvegicus [12]): 49.9%
Inhibition (Rattus norvegicus [13]): 71.7%
Inhibition (Rattus norvegicus [14]): 24.2%
Inhibition (Rattus norvegicus [15]): 45.5%
Inhibition (Rattus norvegicus [16]): 69.8%
APTT [17]: 1.5 and 1
APTT [18]: 1.7
IC200 [19]: 1.9 µM
Inhibition (Rattus norvegicus [20]): 68.3%
Inhibition (Rattus norvegicus [21]): 79.8%
Inhibition (Rattus norvegicus [22]): 95.2%
Inhibition (Rattus norvegicus [23]): 2.3%

Ki (Prothrombin [1]): 310 nM
Ki (Prothrombin [24]): 280 nM
SMILES: CC1CNc2c(cccc2S(=O)(=O)NC(CCCN=C(N)N)C(=O)N2CCC(CCC(=O)NCCC(=O)O)CC2)C1 (configuration not stated)

Ki (Prothrombin [25]): 43 nM
SMILES: CC(=O)NCCC1CCN(C(=O)C(CCCN=C(N)N)NS(=O)(=O)c2cccc3c2NCC(C)(C)C3)CC1 (configuration not stated)
IC200 [19]: 2.15 µM

Ki (Prothrombin [1]): 80 nM
SMILES: CC1CNc2c(cccc2S(=O)(=O)NC(CCCN=C(N)N)C(=O)N2CCC[C@H]2CO)C1 (some centres not stated)

Ki (Prothrombin [26]): 11 nM
Ki (Prothrombin [1]): 19 nM
SMILES: CC1CNc2c(cccc2S(=O)(=O)NC(CCCN=C(N)N)C(=O)N2CCC(CCCl)CC2)C1 (configuration not stated)
IC200 [19]: 2.7 µM

Ki (Prothrombin [1]): 185 nM
SMILES: CC1CNc2c(cccc2S(=O)(=O)NC(CCCNC(=N)N)C(=O)N2CCC(CCCO)CC2)C1 (configuration not stated)

Ki (Prothrombin [1]): 64 nM
SMILES: CC1CNc2c(cccc2S(=O)(=O)NC(CCCN=C(N)N)C(=O)N2CCCCC2CO)C1 (configuration not stated)

Ki (Prothrombin [1]): 23 nM
SMILES: CC1CNc2c(cccc2S(=O)(=O)NC(CCCN=C(N)N)C(=O)N2CCCC[C@H]2CO)C1 (some centres not stated)

Ki (Prothrombin [26]): 66 nM
Ki (Prothrombin [1]): 45 nM
SMILES: CC(=O)NCCC1CCN(C(=O)C(CCCN=C(N)N)NS(=O)(=O)c2cccc3c2NCC(C)C3)CC1 (configuration not stated)
IC200 [27]: 1.8 µM

Ki (Prothrombin [25]): 6.6 nM
SMILES: CC1(C)CNc2c(cc(Cl)cc2S(=O)(=O)NC(CCCN=C(N)N)C(=O)N2CCC(CCF)CC2)C1 (configuration not stated)
IC200 [19]: 3.25 µM

Ki (Prothrombin [1]): 2600 nM
SMILES: CC1CNc2c(cccc2S(=O)(=O)NC(CCCN=C(N)N)C(=O)N2CCC(CC(=O)O)CC2)C1 (configuration not stated)

Ki (Prothrombin [25]): 12.1 nM
SMILES: CC1(C)CNc2c(cc(Cl)cc2S(=O)(=O)NC(CCCN=C(N)N)C(=O)N2CCC(CC(F)F)CC2)C1 (configuration not stated)
IC200 [27]: 6 µM

Ki (Prothrombin [1]): 2900 nM
SMILES: CC(C)(c1ccccc1)c1cccc(S(=O)(=O)NC(CCCN=C(N)N)C(=O)N2CCC[C@H]2CO)c1 (some centres not stated)

Ki (Prothrombin [1]): 34 nM
SMILES: CC1CNc2c(cccc2S(=O)(=O)NC(CCCN=C(N)N)C(=O)N2CCC(CCOC(=O)CCC(=O)O)CC2)C1 (configuration not stated)

Ki (Prothrombin [1]): 3000 nM
SMILES: CC(C)(c1ccccc1)c1cccc(S(=O)(=O)NC(CCCNC(=N)N)C(=O)N2CCCC[C@H]2CO)c1 (some centres not stated)

Ki (Prothrombin [1]): 23 nM
SMILES: CC1CNc2c(cccc2S(=O)(=O)NC(CCCNC(=N)N)C(=O)N2CCc3ccccc3C2)C1 (configuration not stated)

Ki (Prothrombin [25]): 5.7 nM
SMILES: CC1(C)CNc2c(cccc2S(=O)(=O)NC(CCCN=C(N)N)C(=O)N2CCC(CCF)CC2)C1 (configuration not stated)
IC200 [27]: 2.1 µM

From ChEMBL document CHEMBL1132465, “Design and synthesis of thrombin inhibitors: analogues of MD-805 with reduced stereogenicity and improved potency” (J Med Chem, 1999)
